From PubChem
An excerpt weighted towards active compounds, which were near 2.4% of everything screened.
Efa HMGR inh = inhibitors of class II HMG-CoA reductase from Enterococcus faecalis; purified E. faecalis HMGR, NADPH absorbance 340 nm kinetic; inhibition, % at 10 µM; actives 0.41% (n = 190,000); AID 1066;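 active means inhibition above a set limit, the median over all tested compounds plus 3 SD, cut at about 9.5% in these data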;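 further: enzyme runs in reverse so mevalonate oxidation gives rising NADPH absorbance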
Yeast lifespan up = extends the lifespan of yeast | actives 0.68% (n = 130,000) | AID 775 | inhibition of the nicotinamide effect, % at 10 µM | S. cerevisiae growth with nicotinamide, OD615; deaD strain in restrictive glucose medium;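 active means inhibition above a set limit, placed 3 SD over the median of all compounds, cut at about 26% in these data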
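Test system – modified budding yeast, DeaD strain · Compound – single dose 10 µM compound, 0.25% DMSO · Times – culture preincubation 4 h, compound exposure 48 h, both 30 °C · Detection – optical density (absorbance) at 615 nm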
Rad51 HR inh = blocks human Rad51 in homologous recombination | inhibition, % at 10 µM | actives 0.085% (n = 200,000) | AID 1385 | hRad51 DNA strand exchange, fluorescence dequenching;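 active means inhibition above 40% at the single screening dose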
Target sequence (Q06609 whole entry, looked up): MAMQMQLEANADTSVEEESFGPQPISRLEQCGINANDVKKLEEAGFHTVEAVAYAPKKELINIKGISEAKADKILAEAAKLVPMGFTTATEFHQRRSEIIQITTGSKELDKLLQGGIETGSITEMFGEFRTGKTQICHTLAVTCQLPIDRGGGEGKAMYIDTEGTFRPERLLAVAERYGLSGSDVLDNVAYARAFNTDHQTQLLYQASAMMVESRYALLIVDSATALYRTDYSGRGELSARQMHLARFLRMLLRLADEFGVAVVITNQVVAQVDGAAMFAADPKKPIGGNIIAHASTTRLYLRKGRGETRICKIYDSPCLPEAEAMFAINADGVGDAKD
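System: hRad51 filaments on single-stranded DNA; reagent: Fluorescein- and BHQ1-tagged 47-mer duplex; compound dosing: one concentration, 10 µM final; timing: filaments 15 min 37 °C, then compound 30 min; measured by: fluorescein emission 520 nm, excitation 485 nm; benchmarks: per-plate controls and blanks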
Yeast growth inh = yeast BB579 growth reduction in restrictive medium; S. cerevisiae BB579 growth, OD615, 48 h; inhibition, % at 10 µM; actives 0.51% (n = 140,000); AID 804;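 active means inhibition above a set limit, 3 SD over the mean compound inhibition, cut at about 44% in these data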
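Test system: DeaD yeast strain BB579 / Buffer or medium: restrictive glucose-based CSMM-D medium / Doses: single 10 µM dose / Schedule: 4 h cell preincubation, 48 h compound exposure, 30 °C humidified / Technique: culture absorbance at 615 nm / Controls: amphotericin B positive control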
Arbovirus anti = blocks arbovirus infection | actives 0.37% (n = 200,000) | arbovirus infection cell-based antiviral screen | inhibition, % at 10 µM; in the data active means inhibition above about 30%
Measles CPE = protection of cells from measles virus; actives 1.5% (n = 140,000); protection (pct of control), % at 4 µM; AID 841; Measles virus-infected cells, CPE protection, absorbance; in the data active means protection mostly above about 24%, no sharp cut-off; inactive means mostly below about 26%
Numbers stand for hits; – = inactive; · = not tested or not shown.

SMILES	Efa HMGR inh	Yeast lifespan up	Rad51 HR inh	Yeast growth inh	Arbovirus anti	Measles CPE
COC(=O)C1=C(C)N(Cc2ccccc2)C(=O)N[C@H]1c1ccc(Br)cc1	·	·	–	·	·	·
O=C(Cn1c2[n+](c3ccccc31)CC(O)CS2)c1ccccc1 (configuration not stated)	–	·	–	·	–	·
Cc1ccc(-c2[nH]n3c(=O)c4c(nc3c2C)CCCC4)cc1	–	–	–	–	–	31
Cc1cnc(NC(=O)c2ccc(OCC3CCCO3)cc2)s1 (configuration not stated)	–	·	–	·	–	·
O=C1CCCC/C1=N\Nc1ccc(OCc2ccccc2)cc1	–	–	–	92	–	–
COc1ccccc1/C=C/C=C1N=C(/C=C/c2ccc(Cl)cc2)OC/1=O	–	–	–	–	35	–
CCC(C)c1ccccc1OCCn1ccnc1 (configuration not stated)	–	–	–	–	–	–
COc1ccc(C(=O)NCCSc2ccccc2)cc1	–	–	·	–	–	–
CC(=O)NC1C(=O)N=C(SCC(=O)Nc2sc3c(c2C#N)CCCCCC3)NC1=O (configuration not stated)	9.8	·	–	·	–	·
COc1ccc(N2C(=O)C(CC(=O)Nc3ccccc3)N(Cc3ccccn3)C2=S)cc1 (configuration not stated)	–	·	–	·	–	·
Nc1nc(CN2CCN(Cc3ccc4c(c3)OCO4)CC2)nc(Nc2ccccc2)n1	–	–	–	–	–	–
CCN(CC(=O)Nc1ccc(NC(C)=O)cc1)C(=O)/C=C/c1cccs1	–	–	–	–	–	44
CCOC(=O)CS(=O)(=O)c1nc(-c2ccccc2)cc(C(F)(F)F)n1	–	·	–	–	–	–
Cc1ccc(Cl)cc1NC(=O)COC(=O)C1CCCC1	–	–	–	–	–	–
COC(=O)C1=C(N)OC2=C(C(=O)CC(C)(C)C2)C1c1cccs1 (configuration not stated)	–	35	–	–	–	–
CCc1cc(=O)oc2c(C)c(OCC(=O)N3CCCc4ccccc43)ccc12	–	–	–	–	–	–
O=C(NC1=NCCS1)c1ccc(Cl)c(S(=O)(=O)N2CCCC2)c1	–	·	–	·	32.1	·
CC(C)CNC(=O)c1cccc(NC(=O)C(C)C)c1	–	·	–	·	–	·
C=CCSc1ncccc1C(=O)NCc1ccccc1	–	–	·	–	–	80
CCOC(=O)c1c(NC(=O)CSc2ncnc3ccccc23)sc(C(C)=O)c1C	–	–	–	–	–	–
COc1ccc(NC(=O)C(C)Sc2nnc3c4c(nc(-c5ccc(OC)cc5)n23)CC(C)(C)OC4)cc1 (configuration not stated)	–	–	–	–	–	–
COc1ccc(Cl)cc1NC(=O)C(C)OC(=O)c1ccc(NS(=O)(=O)c2ccc3[nH]c(=O)[nH]c3c2)cc1 (configuration not stated)	–	–	–	–	–	48
Clc1ccc(SCc2cn3ccsc3n2)cc1	–	–	–	–	–	57
CCOC(=O)/C=C/C(=O)OCC(=O)Nc1cccc(Br)c1	–	·	–	·	–	·
CCc1[nH]nc(C(=O)N2CCCC(CCC(=O)N3CCN(c4ccccn4)CC3)C2)c1C (configuration not stated)	–	·	–	·	–	·
SMILES	Efa HMGR inh	Yeast lifespan up	Rad51 HR inh	Yeast growth inh	Arbovirus anti	Measles CPE
Cc1c(Cl)cccc1NC(=S)NCCc1ccc(C(F)(F)F)cc1	–	·	–	·	–	·
CCC(CC)c1nn2c(N)c(/C=C3\C(C)=Nc4ccccc43)c(=O)nc2s1	·	·	–	·	·	·
COc1cc2nc(C3CCC3)n(NC(=O)COc3ccccc3)c(=O)c2cc1OC	–	53	–	–	–	–
CCc1nc2c(c(=O)c3ccccc3n2C)c(=O)n1C1CCCCCC1	–	28	–	–	–	–
CCN1C(=O)/C(=C/N2CCc3ccccc3C2)SC1=S	·	·	–	·	·	·
Cc1ccc(C)c(NC(=S)NCCN2CCOCC2)c1	·	·	–	·	·	·
Cc1ccc(S(=O)(=O)N2CCN(C(=O)c3ccccc3)CC2)cc1	–	–	–	–	–	–
O=c1cc(-c2ccccc2)[nH]n1-c1nc2ccccc2[nH]1	–	–	–	97	–	–
CC(C)NC1CS(=O)(=O)CC1O (configuration not stated)	–	58	–	–	–	–
COc1ccc(/C=C(/NC(=O)c2ccccc2)C(=O)N/N=C/c2ccncc2)c(OC)c1	–	–	–	–	–	–
c1ccc(COc2ccccc2CNC23CC4CC(CC(C4)C2)C3)cc1	–	·	–	·	–	·
CCCn1c(SCC(=O)Nc2cc(S(=O)(=O)N3CCOCC3)ccc2OC)n[nH]c1=O	–	–	–	–	–	49.6
Cc1ccc(C)c(S(=O)(=O)Nc2ccccc2C(=O)Nc2ccc(S(=O)(=O)Nc3ncccn3)cc2)c1	–	–	–	–	–	–
O=C(c1ccc(S(=O)(=O)N2CCCC2)cc1)N1CCCc2ccccc21	–	–	–	–	–	35.5
CN(Cc1ccccc1)c1nc(N)nc(Cl)c1C=O	14	·	–	·	–	·
COc1ccc(N2CCN(C(=O)c3cn(C)c(=O)c4c3c3ccccc3n4C)CC2)cc1	–	–	132	–	–	–
CCOC(=O)/C=C/C(=O)OCC(=O)Nc1ccc(C)cc1	11.3	·	–	·	–	·
Cc1cc(C)c(NC(=O)c2ccc(CN3CCc4ccccc4C3)cc2)c(C)c1	–	–	–	–	–	–
c1ccc(-c2ccc(OCCCNC3CCCC3)cc2)cc1	–	·	–	·	–	·
COc1nccnc1NS(=O)(=O)c1ccc(NC(=S)NC(=O)c2cccc(F)c2)cc1	–	–	–	–	–	–
CCSc1nnc(C)c(=O)n1COC(=O)c1ccc(S(=O)(=O)N2CCCC2)cc1	–	–	–	–	–	–
O=C(O)CSc1cccc[n+]1[O-]	–	–	–	90	–	–
CCS(=O)(=O)c1ccc(O)c(NC(=O)COc2ccc(OC)cc2)c1	–	–	–	–	–	–
O=C(CSCc1ccc(Cl)cc1)Nc1cccc(C(=O)Nc2ccccc2C(=O)O)c1	–	–	–	–	36	–
CCCCCCCCCC(=O)Nc1cccnc1	10	·	–	·	–	·
CN1CCN(CCNC(=O)c2cn(Cc3ccccc3F)nn2)CC1	–	·	–	·	–	·
CCn1c(SC)nc2c(c1=O)SC(C)C2 (configuration not stated)	–	–	–	–	–	46
CC1CC(C)(C)NC(=S)N1CCCC(=O)N1CCN(c2ccc(F)cc2)CC1 (configuration not stated)	–	–	–	–	–	–
